Calls of active or inactive are those of the source. The calls are words filed in the database; no cut-off is given here.
What was measured:
[1] = tested on: Mus musculus; experiment: Antiobesity activity in capsaicin treated ddY mouse assessed as gastric emptying at 25 mg/kg, po measured for 30 mins by Phenol red method (RVb = 87.7 +/- 2.3 %); format: functional, Stomach
[2] = tested on: Mus musculus; experiment: Antiobesity activity in ddY mouse assessed as inhibition of neuropeptide Y mRNA level in hypothalamus at 50 mg/kg, po for 4 days relative to control; format: functional
In short: (§1)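 Male ddY mice dosed po once daily at 15:00–17:00 for 4 d. Hypothalamus dissected 1 h after final dose, held in RNAlater, total RNA extracted. NPY and AgRP mRNA quantified by SYBR qPCR (40 cycles, annealing 58 °C) by relative quantification normalised to β-actin and expressed as ratio to control; n = 6, mean ± SEM.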

[3] = tested on: Mus musculus; experiment: Antiobesity activity in capsaicin-treated ddY mouse assessed as reduction in food intake at 50 mg/kg, po for 3 days; format: functional, organism-based; design: dose 50 mg/kg
[4] = tested on: Mus musculus; experiment: Antiobesity activity in capsaicin treated ddY mouse assessed as inhibition of gastric emptying at 50 mg/kg, po measured for 30 mins by Phenol red method (RVb = 87.7 +/- 2.3 %); format: functional, Stomach; design: scale not given: the % may be the effect or the level left
[5] = tested on: Mus musculus; experiment: Antiobesity activity in ddY mouse assessed as inhibition of neuropeptide Y mRNA level in hypothalamus at 25 mg/kg, po for 4 days relative to control; format: functional; in short: as §1
[6] = tested on: Ileum; experiment: Induction of 5-HT release from ddY mouse ileum assessed as remaining 5-HT per mg of protein at 1000 µM after 20 mins by HPLC (RVb = 0.861 +/- 0.164 ng/mg protein)
[7] = tested on: Ileum; experiment: Induction of 5-HT release from ddY mouse ileum assessed as remaining 5-HT per mg of protein at 100 µM after 20 mins by HPLC (RVb = 0.861 +/- 0.164 ng/mg protein)
[8] = tested on: Mus musculus; experiment: Antiobesity activity in ddY mouse assessed as inhibition of AgRP mRNA level in hypothalamus at 25 mg/kg, po for 4 days relative to control; format: functional; in short: as §1
[9] = tested on: Ileum; experiment: Induction of 5-HT release from ddY mouse ileum assessed per gram of tissue at 100 µM after 20 mins by HPLC (RVb = 11.2 +/- 1.3 ng/g tissue)
[10] = tested on: Mus musculus; experiment: Antiobesity activity in ddY mouse assessed as gastric emptying at 25 mg/kg, po measured for 30 mins by Phenol red method (RVb = 90.4 +/- 1.2 %); format: functional, Stomach
[11] = tested on: Ileum; experiment: Induction of 5-HT release from ddY mouse ileum assessed as remaining 5-HT per gram of tissue at 1000 µM after 20 mins by HPLC (RVb = 68.8 +/- 12.4 ng/g tissue)
[12] = tested on: Ileum; experiment: Induction of 5-HT release from ddY mouse ileum assessed per gram of tissue at 1000 µM after 20 mins by HPLC (RVb = 11.2 +/- 1.3 ng/g tissue)
[13] = tested on: Mus musculus; experiment: Antiobesity activity in ddY mouse assessed as inhibition of AgRP mRNA level in hypothalamus at 50 mg/kg, po for 4 days relative to control; format: functional; in short: as §1
[14] = tested on: Ileum; experiment: Induction of 5-HT release from ddY mouse ileum assessed as remaining 5-HT per gram of tissue at 100 uM after 20 mins by HPLC (RVb = 68.8 +/- 12.4 ng/g tissue)
[15] = tested on: Mus musculus; experiment: Antiobesity activity in ddY mouse assessed as gastric emptying at 50 mg/kg, po measured for 30 mins by Phenol red method (RVb = 90.4 +/- 1.2 %); format: functional, Stomach
[16] = tested on: Mus musculus; experiment: Antiobesity activity in ddY mouse assessed as inhibition of food intake at 50 mg/kg, po; format: functional, organism-based; design: dose 50 mg/kg
[17] = tested on: Mus musculus; experiment: Antiobesity activity in ddY mouse assessed as food intake at 50 mg/kg, po measured upto 3 days (RVb = 15.2 g); format: functional
[18] = tested on: Mus musculus; experiment: Antiobesity activity in ddY mouse assessed as gastric emptying at 25 mg/kg, po measured for 30 mins by Phenol red method (RVb = 86.6 +/- 1.8 %); format: functional, Stomach
[19] = tested on: Mus musculus; experiment: Antiobesity activity in capsaicin treated ddY mouse assessed as gastric emptying at 50 mg/kg, po measured for 30 mins by Phenol red method (RVb = 85.8 +/- 2 %); format: functional, Stomach
[20] = tested on: Mus musculus; experiment: Antiobesity activity in ddY mouse assessed as gastric emptying at 50 mg/kg, po measured for 30 mins by Phenol red method (RVb = 86.6 +/- 1.8 %); format: functional, Stomach
[21] = tested on: Mus musculus; experiment: Antiobesity activity in capsaicin-treated ddY mouse assessed as gastric emptying at 25 mg/kg, po measured for 30 mins by Phenol red method (RVb = 85.8 +/- 2 %); format: functional, Stomach

**Q.** Which Activity [1] does the source give for `C/C=C(\C)C(=O)O[C@H]1[C@H](OC(=O)/C(C)=C/C)[C@]2(CO)[C@H](O)[C@H](O)[C@]3(C)C(=CC[C@@H]4[C@@]5(C)CC[C@H](O[C@@H]6O[C@H](C(=O)O)[C@@H](O)[C@H](O[C@@H]7OC[C@H](O)[C@H](O)[C@H]7O[C@@H]7OC[C@@H](O)[C@H](O)[C@H]7O)[C@H]6O[C@@H]6O[C@H](CO)[C@H](O)[C@H](O)[C@H]6O)C(C)(C)[C@@H]5CC[C@]43C)[C@@H]2CC1(C)C` [CHAKASAPONIN II] here?
**A.** Its Activity is 81.4%.

**Q.** And the “fold change (FC)” value [2]?
**A.** Its value is 0.63.

**Q.** What about the Activity [3] of the same compound?
**A.** The Activity was “Active”.

**Q.** What about the Activity [4] of the same compound?
**A.** Its Activity is 67.1%.

**Q.** What about the “fold change (FC)” value [5] of the same compound?
**A.** Its value is 1.09.

**Q.** And the Activity [6]?
**A.** Its Activity is 0.396 ng/mg.

**Q.** What about the Activity [7] of the same compound?
**A.** The Activity was 0.659 ng/mg.

**Q.** What about the “fold change (FC)” value [8] of the same compound?
**A.** The value was 1.08.

**Q.** And the Activity [9]?
**A.** The Activity was 15.6 ng/g.

**Q.** What about the Activity [10] of the same compound?
**A.** The Activity was 77.9%.

**Q.** What about the Activity [11] of the same compound?
**A.** Its Activity is 31.6 ng/g.

**Q.** And the Activity [12]?
**A.** Its Activity is 28.3 ng/g.

**Q.** What about the “fold change (FC)” value [13] of the same compound?
**A.** Its value is 1.03.

**Q.** And the Activity [14]?
**A.** Its Activity is 50.8 ng/g.

**Q.** What about the Activity [15] of the same compound?
**A.** Its Activity is 57.6%.

**Q.** What about the inhibition [16] of the same compound?
**A.** The inhibition was “Active”.

**Q.** For `C/C=C(\C)C(=O)O[C@H]1[C@H](OC(C)=O)[C@]2(CO)[C@H](O)[C@H](O)[C@]3(C)C(=CC[C@@H]4[C@@]5(C)CC[C@H](O[C@@H]6O[C@H](C(=O)O)[C@@H](O)[C@H](O[C@@H]7OC[C@H](O)[C@H](O)[C@H]7O[C@@H]7OC[C@@H](O)[C@H](O)[C@H]7O)[C@H]6O[C@@H]6O[C@H](CO)[C@H](O)[C@H](O)[C@H]6O)C(C)(C)[C@@H]5CC[C@]43C)[C@@H]2CC1(C)C` [CHAKASAPONIN III], which Activity [17] is on record?
**A.** The Activity was 12.6 g.

**Q.** With `CC1(C)C[C@H]2C3=CC[C@@H]4[C@@]5(C)CC[C@H](O[C@@H]6O[C@H](C(=O)O)[C@@H](O)[C@H](O[C@@H]7OC[C@H](O)[C@H](O)[C@H]7O[C@@H]7OC[C@@H](O)[C@H](O)[C@H]7O)[C@H]6O[C@@H]6O[C@H](CO)[C@H](O)[C@H](O)[C@H]6O)C(C)(C)[C@@H]5CC[C@@]4(C)[C@]3(C)[C@@H](O)[C@@H](O)[C@@]2(CO)[C@@H](O)[C@@H]1O` as the compound, how does the inhibition [5] read?
**A.** Its inhibition is “inactive”.

**Q.** And the inhibition [8]?
**A.** The inhibition was “inactive”.

**Q.** What about the inhibition [13] of the same compound?
**A.** Its inhibition is “inactive”.

**Q.** Which results are given for `C/C=C(\C)C(=O)O[C@H]1[C@H](OC(C)=O)[C@]2(CO)[C@H](O)C[C@]3(C)C(=CC[C@@H]4[C@@]5(C)CC[C@H](O[C@@H]6O[C@H](C(=O)O)[C@@H](O)[C@H](O[C@@H]7OC[C@H](O)[C@H](O)[C@H]7O[C@@H]7OC[C@@H](O)[C@H](O)[C@H]7O)[C@H]6O[C@@H]6O[C@H](CO)[C@H](O)[C@H](O)[C@H]6O)C(C)(C)[C@@H]5CC[C@]43C)[C@@H]2CC1(C)C` [CHAKASAPONINS I]?
**A.** Activity [18]: 76.4%; Activity [19]: 68%; Activity [17]: 10.5 g; Activity [20]: 55.7%; Activity [21]: 79.2%

Reference: ChEMBL document CHEMBL1833879, “Anti-obesity effects of the methanolic extract and chakasaponins from the flower buds of Camellia sinensis in mice” (2011)
